The source of these data is PubChem BioAssay AID504733 (Southern Research Specialized Biocontainment Screening …, 2011).

This experiment has as its system E. coli UTI89 capsule, orcinol OD572. Put plainly: surface polysaccharide capsule reduction in UPEC – orcinol colorimetric, UTI89 strain, 100 µM, orthogonal assay, confirmation (AID 504733). The following applies: at 100 µM; hits give low values. The gist of the method: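 System: UPEC UTI89 or ΔkpsM mutant bacteria / Controls: no-compound cultures and ΔkpsM mutant / Compound dosing: one 100 µM compound dose / Signal: orcinol colorimetric reaction, absorbance at 572 nm / Times: acid hydrolysis of precipitated polysaccharide 1 h at 80 °C, pH 2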
For the molecule `CC1=NN2C(=N)/C(=C\c3ccc(SCc4ccco4)o3)C(=O)N=C2S1`, the capsule formation was 20.2%.
For `CCOc1ccc(-c2cc(NC(=O)c3c(F)cccc3F)c(C(=O)O)s2)cc1` the value was 9.04%.
With `O=C(ONc1ccc(N=NC(=O)c2ccccc2O)cc1)c1ccccc1`, the capsule formation is 16%.
For `O=C(Nc1ccncc1)c1ccc2ncsc2c1` the value was 19.1%.
For `COc1ccc2nc(NC(=O)c3ccc(Br)s3)sc2c1` the value was 24.5%; for `O=C(NCc1cc([N+](=O)[O-])ccc1O)c1cccnc1Sc1ccccc1Cl`, 18.6%.
